RGS4 pot: RGS4 potentiators or activators, primary screen, cell-based, HEK293 M3R inducible RGS4, calcium flux; AID 463111, 2010; B-score at 10 µM; carbachol calcium flux Fluo4; hits give low values; actives 0.92% (n = 310,000);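 active = B-score of the integrated calcium signal more than 4 SD below the library mean, with starting fluorescence not abnormally high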;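 also: negative B-score means reduced calcium response which marks RGS4 activation or potentiation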
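Assay system: HEK293 FlpIn-TREx cells, stable M3R, doxycycline-inducible RGS4 / Probe or stimulus: carbachol, ECmax concentration / Times: overnight RGS4 induction, 30 min dye load 37 °C, 20 min compound RT / Signal: kinetic calcium fluorescence imaging with Fluo4-AM dye, 2 µM / Measure: Agonist-evoked peak-minus-minimum fluorescence over baseline, integrated ratio, B score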
RGS4 inh: RGS4 inhibitors, primary screen, cell-based, HEK293 M3R inducible RGS4, calcium flux | AID 463165, 2010 | Regulator of G-protein signaling 4 (Homo sapiens), P49798 | actives 0.45% (n = 310,000) | B-score at 10 µM | Fluo-4 calcium flux; hits give high values; triggered by carbachol at its EC20;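 active = B-score, a plate-corrected calcium signal, over three deviations above library mean, with baseline fluorescence within five deviations of library mean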;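 also: RGS4 expression induced by doxycycline in cells with stable M3 receptor; B-score is computed from the integrated fluorescence ratio over baseline after carbachol; higher B-score means a larger calcium signal and so more RGS4 inhibition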
Target sequence (P49798 whole entry, looked up): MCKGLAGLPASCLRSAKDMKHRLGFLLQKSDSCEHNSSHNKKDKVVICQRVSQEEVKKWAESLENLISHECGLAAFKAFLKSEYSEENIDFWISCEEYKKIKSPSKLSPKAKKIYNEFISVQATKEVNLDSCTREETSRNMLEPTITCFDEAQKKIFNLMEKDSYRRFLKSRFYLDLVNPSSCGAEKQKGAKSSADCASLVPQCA
MrgX1 allo act: positive allosteric modulators of MrgX1, primary screen, HEK293 cells, Fluo-4 calcium flux | B-score at 10 µM | FDSS; hits give high values | Mas-related G-protein coupled receptor member X1 (Homo sapiens), Q96LB2 | actives 0.63% (n = 310,000);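 active = plate-corrected calcium response at least 3 library SD above typical, normal starting fluorescence, not activating the receptor alone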;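 also: compound read alongside a low EC10 to EC30 dose of BAM8-22 agonist; peak minus trough fluorescence over baseline measured at the second addition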
Target sequence (Q96LB2 whole entry, looked up): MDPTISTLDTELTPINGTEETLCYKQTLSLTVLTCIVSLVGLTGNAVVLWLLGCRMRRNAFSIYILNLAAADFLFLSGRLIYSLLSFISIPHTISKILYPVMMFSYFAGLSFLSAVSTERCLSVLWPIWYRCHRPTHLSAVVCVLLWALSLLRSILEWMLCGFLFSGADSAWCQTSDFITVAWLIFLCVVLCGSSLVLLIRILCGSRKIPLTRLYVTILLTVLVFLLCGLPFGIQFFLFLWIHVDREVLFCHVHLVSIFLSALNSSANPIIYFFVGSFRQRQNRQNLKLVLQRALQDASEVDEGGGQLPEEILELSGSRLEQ
MrgX1 antagonist: antagonists of human MrgX1 receptor, primary screen, HEK293 cells, Fluo-4 calcium flux. Mas-related G-protein coupled receptor member X1 (Homo sapiens), Q96LB2. AID 588676, 2011. BAM8-22 antagonism; hits give low values. actives 1.3% (n = 310,000). B-score at 10 µM;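 active = calcium-response B-score plate-corrected more than 3 library SD below zero, starting fluorescence within 5 deviations, no agonist response on first addition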;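 also: peak minus trough fluorescence over baseline after final BAM8-22 challenge near maximal dose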
MrgX1 ag: agonists of human MrgX1 receptor, primary screen, HEK293 cells, Fluo-4 calcium flux | Mas-related G-protein coupled receptor member X1 (Homo sapiens), Q96LB2 | Fluo-4 calcium fluorescence, agonist mode; hits give high values | B-score at 10 µM | actives 0.44% (n = 310,000);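 active = calcium response B-score plate-corrected fluorescence ratio at least 3 library SD, with starting fluorescence B-score inside 5 SD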
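Material – MrgX1-expressing HEK293 cells · Input – 15,000 cells seeded per well · Dosing – compound as first of three additions · Times – overnight seeding, then 1 h dark dye loading · Measured by – kinetic Fluo-4 NW fluorescence of intracellular calcium · Read-out – B-scored fluorescence response ratio · Benchmarks – positive and negative control wells on each plate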
MrgX1 ag confirm: MrgX1 receptor agonists, duplicate retest, confirmation, HEK293 cells, Fluo-4 calcium flux | actives 78% (n = 600) | Fluo-4 calcium fluorescence, FDSS | AID 602412, 2012 | shares compounds with MrgX1 ag | activation, % at 10 µM;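 active = calcium signal rise, corrected for plate position, at least 3 library SD high, with starting brightness within 5 such deviations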
HEK293 Ca flux: nonspecific calcium signal in parental HEK293, confirmation, counter-screen for MrgX1 antagonist project, parental HEK293 cells, Fluo-4 calcium flux; actives 2% (n = 4,000); shares compounds with MrgX1 antagonist; Fluo-4 calcium fluorescence, FDSS; fluorescence ratio F(max-min)/F0 at 10 µM;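 active = duplicate-averaged calcium fluorescence ratio at least three times the standard deviation of buffer wells, a nonspecific response in parental cells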
HEK293 Ca counter: calcium response in parental HEK293 cells, primary screen, counter-screen for MrgX1 allosteric activator project, cell-based, Fluo-4 calcium flux, duplicate; shares compounds with MrgX1 antagonist; Fluo-4 fluorescence ratio; hits give high values; fluorescence ratio F(max-min)/F0 at 10 µM; actives 0.4% (n = 4,000); AID 624114, 2012;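 active = calcium fluorescence ratio, averaged over duplicates, at least 3 SD of the buffer-well ratio, meaning a nonspecific response in receptor-free cells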;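 also: untransfected parental HEK293 lacking MrgX1 used as counterscreen for MrgX1 allosteric activators; fluorescence change taken during the second addition on a kinetic imager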
HEK293 Ca cntr2: calcium response in parental HEK293 cells, primary screen, counter-screen for MrgX1 agonist project, cell-based, Fluo-4 calcium flux, duplicate, agonist mode | shares compounds with MrgX1 antagonist | Fluo-4 calcium fluorescence (FDSS); hits give high values | fluorescence ratio F(max-min)/F0 at 10 µM | actives 8.7% (n = 4,000);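 active = calcium fluorescence ratio at least three times the spread of buffer wells, meaning a non-specific response in parental cells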
* marks the source's active call; other numbers are inactive results; i = inactive; . = no result shown. Hits are enriched below; roughly 3.5% of the tested compounds scored in any of these assays.

SMILES | RGS4 pot | RGS4 inh | MrgX1 allo act | MrgX1 antagonist | MrgX1 ag | MrgX1 ag confirm | HEK293 Ca flux | HEK293 Ca counter | HEK293 Ca cntr2
CC(C)N(C(=O)CSc1nnnn1-c1ccc2c(c1)OCO2)C(C)C | i | i | i | i | i | . | . | . | .
O=C(NC1CCCN(C2Cc3ccccc3C2)C1)c1ccc(F)cc1Cl (centres undefined) | i | i | i | i | i | . | . | . | .
O=C(CNCC1CCCCC1)Nc1ccc(OC(F)(F)F)cc1 | i | i | i | i | 106* | 416.5%* | i | i | 52.1*
O=C(NCc1ccco1)/C(=C\c1ccco1)NC(=O)c1ccco1 | i | i | i | i | i | . | . | . | .
CCN(CC(=O)Nc1ccccc1C(F)(F)F)C(=O)c1ccccc1Cc1ccccc1 | i | i | i | i | i | . | . | . | .
O=C(Nc1ccc(Cl)cc1Cl)c1ccc2c(=O)n3c(nc2c1)CCC3 | i | i | i | i | 85* | 461.8%* | i | i | 107*
Cc1ccc2c(c1)c(C1=c3ccccc3=NC1=O)c(O)n2C | i | i | i | i | i | . | . | . | .
Cc1ccc(/C=N/NC(=O)NC23CC4CC(CC(C4)C2)C3)o1 | i | i | i | i | i | . | . | . | .
NC1=NC[C@@H](Cc2ccc(O)cc2)N1CCc1cccc(F)c1 | i | i | i | i | 31* | 171.1%* | i | i | i
COc1ccccc1C(=O)N1CCN(CCNC(=O)C(=O)Nc2ccc(Br)c(C)c2)CC1 | i | i | i | i | i | . | . | . | .
O=C1NC(Nc2ccccn2)(C(F)(F)F)C(=O)N1c1ccc(F)cc1 (centres undefined) | i | i | i | i | 32.2* | 206.6%* | i | i | 54.3*
O=C(c1ccc(N2CCN(C(=O)c3ccc(F)cc3F)CC2)cc1)c1cccc(F)c1 | i | i | i | i | i | . | . | . | .
O=C(NNC(=O)C1CCN(c2ncccn2)CC1)c1ccc(F)cc1 | i | i | i | i | i | . | . | . | .
Cc1ccc(C(=O)Nn2c(O)c(C=C3N=c4ccccc4=N3)sc2=S)cc1 | i | i | i | i | i | . | . | . | .
Cc1ccc(SCc2c(-c3ccccc3)nn(C)c2Cl)cc1 | i | i | i | i | i | . | . | . | .
C=CCN(C(=O)CC(NC(C)=O)c1ccccc1)c1nc(-c2ccc(S(C)(=O)=O)cc2)cs1 (centres undefined) | i | i | i | i | i | . | . | . | .
CCc1ccc(CNc2ccc3c(c2)ncn3CC)cc1 | i | i | i | i | 29.9* | 165.6%* | i | i | i
CC1(c2ccc(OC(F)F)cc2)NC(=O)N(CC(=O)c2ccc3c(c2)OCO3)C1=O (centres undefined) | i | i | i | i | 35* | 175.6%* | i | i | 54.6*
Fc1cccc(Cl)c1CN1CCN(c2nc3ccccc3s2)CC1 | i | i | i | i | 30.8* | 224.0%* | i | i | i
O=C(CC(=O)c1c(F)cccc1Cl)c1ccccc1O | i | i | i | i | 52.9* | 325.6%* | i | i | 72.9*
COc1ccc(C)cc1N(CC(=O)N1CCCCCC1)S(=O)(=O)c1ccc(C)cc1 | i | i | i | i | 37.1* | 198.4%* | i | i | i
